Converted amounts (≈) assume the structure as drawn.
How the values were obtained:
[1] = Effective dose was determined in vivo for 50% parasite (Plasmodium berghei) reduction in the male albino mice after oral administration; type: functional; conditions: Mus musculus
Summary of the method: (§1)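 Mice 25 ± 2 g infected iv on day 0 with 2×10^7 P. berghei ANKA-infected donor erythrocytes. Compound dissolved or suspended in 7% Tween-80, 3% ethanol in water, single dose 24 h post-infection (0.01 mL/g), 3 mice/group. Giemsa blood smears at day 3 (72 h post-infection). Parasitemia counted microscopically; reduction calculated versus untreated controls (=100%). ED50/90 determined by dose titration.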

[2] = Effective dose was determined in vivo for 50% parasite (Plasmodium berghei) reduction in the male albino mice after subcutaneous administration; type: functional; conditions: Mus musculus, sc; for ED90: in the assay text read “90% parasite” for “50% parasite”; summary of the method: as §1
[3] = Effective dose was determined in vivo for 90% parasite (Plasmodium berghei) reduction in the male albino mice after subcutaneous administration; type: functional; conditions: Mus musculus, sc; summary of the method: as §1
[4] = Effective dose was determined in vivo for 90% parasite (Plasmodium berghei) reduction in the male albino mice after oral administration; type: functional; conditions: Mus musculus; summary of the method: as §1
[5] = tested on: Plasmodium falciparum; test: In vitro antimalarial activity against chloroquine-resistant Plasmodium falciparum K1; type: functional, organism-based
Summary of the method: (§2)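 Asynchronous P. falciparum cultured in human type A+ erythrocytes, RPMI 1640 with 0.5% AlbuMAX, 25 mM HEPES, 25 mM NaHCO3 (pH 7.3), hypoxanthine, neomycin; 37 °C, 3% O2/4% CO2/93% N2. Compounds were dissolved in DMSO and titrated in duplicate over a 64-fold range. Initial parasitemia was 0.75% at 2.5% hematocrit. Growth was read by [3H]hypoxanthine incorporation, with label added 16 h before the end. IC50 was taken by linear interpolation.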

[6] = tested on: Plasmodium falciparum; test: In vitro antimalarial activity against chloroquine-sensitive Plasmodium falciparum NF54; type: functional, organism-based; summary of the method: as §2
[7] = Growth inhibition of Plasmodium berghei was tested in vivo in male albino mice (Mus musculus) after oral administration of a dose of 100 mg/kg; type: functional; conditions: read-out: GI; summary of the method: as §1
[8] = Growth inhibition of Plasmodium berghei was tested in vivo in male albino mice (Mus musculus) after subcutaneous administration of a dose of 100 mg/kg; type: functional; conditions: sc, read-out: GI; summary of the method: as §1
[9] = Growth inhibition of Plasmodium berghei was tested in vivo in male albino mice (Mus musculus) after oral administration of a dose of 50 mg/kg; type: functional; conditions: read-out: GI; summary of the method: as §1
[10] = Growth inhibition of Plasmodium berghei was tested in vivo in male albino mice (Mus musculus) after subcutaneous administration of a dose of 50 mg/kg; type: functional; conditions: sc, read-out: GI; summary of the method: as §1
[11] = Growth inhibition of Plasmodium berghei was tested in vivo in male albino mice (Mus musculus) after oral administration of a dose of 10 mg/kg; type: functional; conditions: read-out: GI; summary of the method: as §1
[12] = Growth inhibition of Plasmodium berghei was tested in vivo in male albino mice (Mus musculus) after subcutaneous administration of a dose of 10 mg/kg; type: functional; conditions: sc, read-out: GI; summary of the method: as §1

SMILES | IC50 [5] [ng/mL] | IC50 [6] [ng/mL] | inhibition in vivo at 100 mg/kg [7] [%] | inhibition in vivo at 100 mg/kg [8] [%] | further results
CCN(CC)CCCC(C)Nc1ccnc2cc(Cl)ccc12 (stereo not drawn) [CHLOROQUINE] |  |  |  |  | ED50 [1]: 2.4 mg/kg; ED50 [2]: 1.5 mg/kg; ED90 [3]: 3.3 mg/kg; ED90 [4]: 5 mg/kg
CO/N=C(/C(=O)OC)c1ccccc1-c1ccc(-c2ccccc2C(F)(F)F)s1 | 60.8 (≈ 145 nM) | 23.7 (≈ 56.5 nM) | 0 | 0 | 
CO/C=C(/C(=O)OC)c1ccccc1/C=C/c1ccc(-c2ccccc2C(F)(F)F)o1 | 1.8 (≈ 4.2 nM) | 0.39 (≈ 0.91 nM) |  |  | 
CO/C=C(/C(=O)OC)c1ccccc1CCCCc1ccccc1C(F)(F)F | 1.53 (≈ 3.9 nM) | 0.54 (≈ 1.38 nM) | 82 | 99 | 
CO/C=C(/C(=O)OC)c1ccccc1/C=C/C=C/c1cccc(F)c1 | 8.4 (≈ 24.8 nM) | 1.5 (≈ 4.43 nM) |  |  | inhibition in vivo at 50 mg/kg [9]: 0%; inhibition in vivo at 50 mg/kg [10]: 0%
CO/N=C(/C(=O)OC)c1ccccc1/C=C/C=C/c1ccccc1C(F)(F)F | 1.4 (≈ 3.6 nM) | 0.4 (≈ 1.03 nM) | 46 | 44 | 
CO/C=C(/C(=O)OC)c1ccccc1/C=C/C=C/c1ccc(C(F)(F)F)cc1C(F)(F)F | 0.13 (≈ 0.285 nM) | 0.06 (≈ 0.131 nM) |  |  | inhibition in vivo at 10 mg/kg [11]: 100%; inhibition in vivo at 10 mg/kg [12]: 100%
CO/C=C(/C(=O)OC)c1ccccc1/C=C/C=C/c1ccc(Cl)cc1 | 2 (≈ 5.64 nM) | 0.52 (≈ 1.47 nM) |  |  | inhibition in vivo at 50 mg/kg [9]: 0%; inhibition in vivo at 50 mg/kg [10]: 0%
CO/N=C(\C(=O)OC)c1ccccc1C#CC#Cc1ccccc1C(F)(F)F | 25.8 (≈ 67 nM) | 10.8 (≈ 28 nM) | 0 | 0 | 
CO/C=C(/C(=O)OC)c1ccccc1/C=C/C=C/c1ccc(C)cc1C | 0.05 (≈ 0.143 nM) | 0.03 (≈ 0.0861 nM) |  |  | ED50 [1]: 1.11 mg/kg; inhibition in vivo at 10 mg/kg [11]: 100%; inhibition in vivo at 10 mg/kg [12]: 100%; ED50 [2]: 0.33 mg/kg; ED90 [2]: 0.72 mg/kg; ED90 [4]: 2.65 mg/kg
CO/C=C(/C(=O)OC)c1ccccc1/C=C/C=C/c1cccc(OC)c1[N+](=O)[O-] | 0.58 (≈ 1.47 nM) | 0.11 (≈ 0.278 nM) |  |  | 
CO/C=C(/C(=O)OC)c1ccccc1/C=C/c1ccccc1C(F)(F)F | 7.8 (≈ 21.5 nM) | 3.01 (≈ 8.31 nM) | 0 | 0 | 
CO/C=C(/C(=O)OC)c1ccccc1/C=C/C=C/c1ccc(Cl)cc1Cl | 0.1 (≈ 0.257 nM) | 0.03 (≈ 0.0771 nM) |  |  | ED50 [1]: 1.07 mg/kg; inhibition in vivo at 10 mg/kg [11]: 100%; inhibition in vivo at 10 mg/kg [12]: 100%; ED50 [2]: 0.69 mg/kg; ED90 [2]: 1.8 mg/kg; ED90 [4]: 4.03 mg/kg
CO/C=C(/C(=O)OC)c1cccc(/C=C/C=C/c2ccc(C(F)(F)F)cc2C(F)(F)F)c1 | 396 (≈ 869 nM) | 176 (≈ 385 nM) | 0 | 0 | 
CO/C=C(/C(=O)OC)c1ccccc1/C=C/C=C/c1cccc(Br)c1 | 31.4 (≈ 78.6 nM) | 6.1 (≈ 15.3 nM) |  |  | inhibition in vivo at 50 mg/kg [9]: 0%; inhibition in vivo at 50 mg/kg [10]: 0%
CO/C=C(/C(=O)OC)c1ccccc1/C=C/C=C/c1ccccc1 | 3.7 (≈ 11.5 nM) | 0.8 (≈ 2.5 nM) |  |  | inhibition in vivo at 50 mg/kg [9]: 0%; inhibition in vivo at 50 mg/kg [10]: 0%
CO/C=C(/C(=O)OC)c1ccccc1/C=C/C=C/c1cccc(C(F)(F)F)c1 | 16.7 (≈ 43 nM) | 7.8 (≈ 20.1 nM) |  |  | inhibition in vivo at 50 mg/kg [9]: 0%; inhibition in vivo at 50 mg/kg [10]: 0%
CO/N=C(/C(=O)OC)c1ccccc1CCCCc1ccccc1C(F)(F)F | 15 (≈ 38.1 nM) | 6.4 (≈ 16.3 nM) | 0 | 0 | 
CO/C=C(/C(=O)OC)c1ccc(/C=C/C=C/c2ccc(C(F)(F)F)cc2C(F)(F)F)cc1 | > 5000 | > 5000 | 0 | 0 | 
CO/C=C(/C(=O)OC)c1ccccc1/C=C/C=C/c1ccccc1Cl | 0.39 (≈ 1.1 nM) | 0.09 (≈ 0.254 nM) |  |  | inhibition in vivo at 10 mg/kg [11]: 41%; inhibition in vivo at 10 mg/kg [12]: 77%
CO/N=C(/C(=O)OC)c1ccccc1C#CC#Cc1ccccc1C(F)(F)F | 2280 (≈ 5910 nM) | 1390 (≈ 3600 nM) | 0 | 0 | 
CO/C=C(/C(=O)OC)c1ccccc1/C=C/CSc1ccccc1C(F)(F)F | 2.51 (≈ 6.15 nM) | 1.75 (≈ 4.28 nM) | 46 | 91 | 
CO/C=C(/C(=O)OC)c1ccccc1/C=C/C=C/c1ccc(F)cc1Cl | 0.19 (≈ 0.51 nM) | 0.06 (≈ 0.161 nM) |  |  | inhibition in vivo at 10 mg/kg [11]: 92%; inhibition in vivo at 10 mg/kg [12]: 100%
CO/C=C(/C(=O)OC)c1ccccc1CSc1ccccc1C(F)(F)F | 29 (≈ 75.8 nM) | 5.5 (≈ 14.4 nM) | 0 | 0 | 
O=C1C(O)=C([C@H]2CC[C@H](c3ccc(Cl)cc3)CC2)C(=O)c2ccccc21 [ATOVAQUONE] | 0.41 (≈ 1.12 nM) | 0.11 (≈ 0.3 nM) |  |  | ED50 [1]: 0.05 mg/kg; ED50 [2]: 0.04 mg/kg; ED90 [3]: 0.9 mg/kg; ED90 [4]: 0.1 mg/kg
CO/C=C(/C(=O)OC)c1ccccc1CO/N=C(\C)c1ccccc1C(F)(F)F | 0.65 (≈ 1.6 nM) | 0.17 (≈ 0.417 nM) | 0 | 0 | 
CO/C=C(/C(=O)OC)c1ccccc1/C=C/C=C/c1ccccc1C(F)(F)F | 0.15 (≈ 0.386 nM) | 0.06 (≈ 0.154 nM) |  |  | inhibition in vivo at 10 mg/kg [11]: 99%; inhibition in vivo at 10 mg/kg [12]: 100%
CO/C=C(/C(=O)OC)c1ccccc1/C=C/C=C/c1ccccc1C#N | 1.6 (≈ 4.63 nM) | 0.52 (≈ 1.51 nM) | 0 | 0 | 
